Experimental findings from ChEMBL document CHEMBL3351780, “Novel hybrids of metronidazole and quinolones: synthesis, bioactive evaluation, cytotoxicity, preliminary antimicrobial mechanism and effect of metal ions on their transportation by human serum albumin” (Eur J Med Chem, 2014) are described below.

The MIC is the lowest concentration that inhibits growth of the organism. Broadly, the solubility is the concentration that dissolves in the medium under given conditions. A low value points to little dissolved substance. By pKa is commonly meant the negative logarithm of the acid dissociation constant. As a reminder, the logP is the decadic logarithm of the partition coefficient of the neutral form, usually between octanol and water. Higher therefore signals a more lipophilic compound.

In brackets after ≈: the same amount, converted by molar mass. Activity calls are given as the source filed them. The rule behind the calls is not given here.

The test system of one series is Saccharomyces cerevisiae. Put plainly: Antifungal activity against Saccharomyces cerevisiae after 24 hrs by microbroth dilution method. It is filed as functional. Summed up: (§1)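 Spore suspension prepared in sterile distilled water from one-day-old cultures on Sabouraud agar, final 1-5 x 10^3 spores/mL. Compounds were serially diluted in RPMI 1640 to give eleven dilutions. Incubation at 35 °C for 24 h. Growth read visually and spectrophotometrically, in triplicate. MIC is the lowest concentration with complete inhibition.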

Series [1] deals with Staphylococcus aureus. Put plainly: Antibacterial activity against Staphylococcus aureus ATCC 25923 by two-fold serial dilution method. It is filed as functional. Summed up: (§2)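 Standard two-fold serial dilution in 96-well microtest plates following NCCLS. Top dilutions printed as 32, 16, 8, 4, 2, 1, 0.5 ug/mL. Wells inoculated and held at 37 °C for 24 h. Growth judged visually and by spectrophotometer, in triplicate. MIC is the lowest concentration giving complete growth inhibition.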

The test system of a further series is Shigella dysenteriae. Put plainly: Antibacterial activity against Shigella dysenteriae by two-fold serial dilution method. It is filed as functional. Summed up:
(§3)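 MIC read as the lowest concentration giving complete growth inhibition. Two-fold serial dilutions were made in 96-well plates following NCCLS, giving a series down to 0.5 µg/mL (…32, 16, 8, 4, 2, 1, 0.5). Plates were inoculated and incubated at 37 °C for 24 h. A DMSO-with-inoculum control without drug was included. Growth was monitored visually and spectrophotometrically, in triplicate.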

Another series has as its system Cyberlindnera jadinii. Put plainly: Antifungal activity against Candida utilis after 24 hrs by microbroth dilution method. To be noted: Williopsis jadinii. It is filed as functional. Summed up: as §1
On the technique in general: In broth dilution the organism is exposed to a series of concentrations in liquid medium.

Another series has as its system Bacillus spizizenii. Put plainly: Antibacterial activity against Bacillus subtilis ATCC 6633 by two-fold serial dilution method. It is filed as functional. Summed up:
as §2

Series [2] deals with Staphylococcus aureus. Put plainly: Antibacterial activity against methicillin-resistant Staphylococcus aureus N315 by two-fold serial dilution method. It is filed as functional. The method in brief:
as §3

For a further series, the system named is Streptococcus pneumoniae. Put plainly: Antibacterial activity against Streptococcus pneumoniae by two-fold serial dilution method. It is filed as functional. The method in brief:
as §2

For another series, the system named is Candida albicans. Put plainly: Antifungal activity against Candida albicans ATCC 76615 after 24 hrs by microbroth dilution method. It is filed as functional. The conditions noted are these: ATCC 76615, 24 h. The method in brief: as §1
The subject of a further series is Micrococcus luteus. Put plainly: Antibacterial activity against Micrococcus luteus by two-fold serial dilution method. It is filed as functional. The method in brief:
as §2

Series [3] in a line: Cytotoxicity against human A549 cells assessed as cell viability at 256 ug/ml after 24 hrs by CCK-8 assay. It is filed as cell-based. The conditions noted are these: read-out: Activity. Summed up:
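A549 cells were plated and allowed to attach for 24 h, then medium with the compound was added. The compound came from DMSO stocks diluted in medium to 8, 16, 32, 64, 128 and 256 µg/mL. Cells were kept at 37 °C in 5% CO2. Viability was read by CCK-8 absorbance at 450 nm against a drug-free control, three replicates.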
On the technique in general: Tetrazolium assays rely on reduction of a dye to a coloured formazan, in cell work by metabolically active cells.

A further series concerns Pseudomonas aeruginosa. Put plainly: Antibacterial activity against Pseudomonas aeruginosa by two-fold serial dilution method. It is filed as functional. The method in brief: as §2
Another series relates to Escherichia coli. Put plainly: Antibacterial activity against Escherichia coli DH52 by two-fold serial dilution method. It is filed as functional. The method in brief:
as §2

Another series has as its system Pichia norvegensis. Put plainly: Antifungal activity against Candida mycoderma after 24 hrs by microbroth dilution method. It is filed as functional.
A short description of series [4]: Antibacterial activity against Eberthella typhosa by two-fold serial dilution method. It is filed as functional. Summed up: as §3
A short description of series [5]: Aqueous solubility of the compound by UV-spectrophotometry. It is filed as physicochemical.
Series [6] is described as follows: Dissociation constant, pKa of the compound by UV-spectroscopy. It is filed as physicochemical. Summed up:
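DMSO stock at 4.0 × 10^-3 mol/L added to 2 mL of buffer, then shaken 10 min at room temperature. Buffers were acetate (pH 4.0–5.0), MES (5.5–6.5), HEPES (7.0–8.0) and CHES (8.5–9.4), each from 500 mM stocks. Scans ran 210–400 nm and were normalized. Absolute differences from the acid spectrum were summed at 244 and 308 nm, plotted against pH and fitted to obtain pKa.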

The nature of series [7]: Octanol-water partition co-efficient, log P of the compound by shake flask method. It is filed as physicochemical.
The test system of the next series is Calf thymus DNA. Put plainly: Binding affinity to calf thymus DNA by UV-vis spectroscopy. It is filed as nucleic-acid assay. To be noted: Bos taurus. The method in brief: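 Calf thymus DNA held at a fixed concentration and titrated with increasing amounts of the compound. UV-vis absorption spectra were recorded at room temperature in 1.0 cm quartz cells, following the DNA band at 260 nm.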

Another series concerns Aspergillus flavus. Put plainly: Antifungal activity against Aspergillus flavus ATCC 96918 after 24 hrs by microbroth dilution method.

For `Cc1ccc2c(c1)c(=O)c(C(=O)O)cn2CC(O)Cn1cnc([N+](=O)[O-])c1` (stereo not given), the MIC stood at 4 µg/mL (≈ 10.7 µM) in the series on Saccharomyces cerevisiae; 0.5 µg/mL (≈ 1.34 µM) in the series on Staphylococcus aureus [1]; 4 µg/mL (≈ 10.7 µM) against Shigella dysenteriae; 256 µg/mL (≈ 688 µM) in the series on Cyberlindnera jadinii; 1 µg/mL (≈ 2.69 µM) against Bacillus spizizenii; 8 µg/mL (≈ 21.5 µM) against Staphylococcus aureus [2]. Further, the minimal inhibitory concentration (MIC) stood at 32 µg/mL (≈ 85.9 µM) against Streptococcus pneumoniae; 16 µg/mL (≈ 43 µM) against Candida albicans; 8 µg/mL (≈ 21.5 µM) with Micrococcus luteus; 1 µg/mL (≈ 2.69 µM) in the series with Pseudomonas aeruginosa; 16 µg/mL (≈ 43 µM) against Escherichia coli; 64 µg/mL (≈ 172 µM) in the series on Pichia norvegensis. In series [4], this compound returned an MIC of 4 µg/mL (≈ 10.7 µM). In addition, the viability at 24 h, 256 ug/ml in [3] is > 83%.
For the compound `Cc1ccc2c(c1)c(=O)c(C(=O)O)cn2CC(O)Cn1c([N+](=O)[O-])cnc1C` (stereo not given), the MIC in the series on Saccharomyces cerevisiae came out at 2 µg/mL (≈ 5.18 µM); against Staphylococcus aureus [1], 8 µg/mL (≈ 20.7 µM); against Shigella dysenteriae, 8 µg/mL (≈ 20.7 µM); in the series on Cyberlindnera jadinii, 512 µg/mL (≈ 1330 µM); against Bacillus spizizenii it was 8 µg/mL (≈ 20.7 µM); with Staphylococcus aureus [2], 4 µg/mL (≈ 10.4 µM). Further, the minimal inhibitory concentration (MIC) turned out to be 4 µg/mL (≈ 10.4 µM) in the series with Streptococcus pneumoniae; 16 µg/mL (≈ 41.4 µM) against Candida albicans; 1 µg/mL (≈ 2.59 µM) in the series with Micrococcus luteus; 2 µg/mL (≈ 5.18 µM) against Pseudomonas aeruginosa; 1 µg/mL (≈ 2.59 µM) against Escherichia coli; 256 µg/mL (≈ 663 µM) against Pichia norvegensis. For the same compound, the MIC in series [4] turned out to be 8 µg/mL (≈ 20.7 µM). Further, the concentration in solution in [5] (solubility) was 390 µg/mL (≈ 1010 µM). In addition, in series [6], the pKa came to 6.43. Also, in [3], the viability at 24 h, 256 ug/ml was > 83%. Further, the logP in series [7] was -0.03.
Turning to `CCn1cc(C(=O)O)c(=O)c2cc(F)c(N3CCNCC3)cc21` [NORFLOXACIN], in the series on Calf thymus DNA, the result was Active. The minimum inhibitory concentration (MIC) came to 1 µg/mL (≈ 3.13 µM) in the series with Bacillus spizizenii, 1 µg/mL (≈ 3.13 µM) against Streptococcus pneumoniae and 4 µg/mL (≈ 12.5 µM) in [4].
With `CCOC(=O)c1cn(CC2CO2)c2cc(C(F)(F)F)ccc2c1=O` (racemic), the MIC was found to be 512 µg/mL (≈ 1500 µM) in the series with Aspergillus flavus; 512 µg/mL (≈ 1500 µM) against Cyberlindnera jadinii; 31 µg/mL (≈ 90.8 µM) in the series with Bacillus spizizenii; 32 µg/mL (≈ 93.8 µM) in the series with Pichia norvegensis; 2 µg/mL (≈ 5.86 µM) in series [4].
